Assay results published in ChEMBL document CHEMBL1121580, “Comparison of biological effects of N-alkylated congeners of beta-phenethylamine derived from 2-aminotetralin, 2-aminoindan, and 6-aminobenzocycloheptene” (1980).
Active and inactive are the calls of the source. No cut-off for these calls is given here.

Experiments:
Mus musculus [1] = species: Mus musculus; assay: (§1) Evaluated for drug-induced inhibition of exploratory activity in mouse; format: functional; design: concentration or dose not given beside the values
Procedure, shortened: (§2)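 Male Swiss-Webster mice (20–30 g) were acclimated for several days and tested in groups of three in an activity meter. Dosing was 10 mg/kg ip immediately before cage entry; controls got water on each test day. Counts from the 18 min starting at 6 min were summed as % reduction vs control. Three groups per compound; one-way ANOVA, Scheffé.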

Rattus norvegicus [2] = species: Rattus norvegicus; assay: Evaluated for induce circling behavior in the rat expressed as rotational behavior (turns/h); format: functional
Procedure, shortened: (§3)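 Used male Sprague-Dawley rats (200–300 g) with unilateral substantia nigra 6-hydroxydopamine lesions. A single 10 mg/kg sc dose was given to four rats at the start of a 1-h automatic recording. Turns/h were recorded with direction (ipsilateral or contralateral); a mean above 100 counted as substantial circling.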

Mus musculus [3] = species: Mus musculus; assay: Evaluated for analgesic activity and increase in reaction time in mouse by hotplate assay; format: functional; design: unit not given beside the values
Procedure, shortened: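 Male Swiss-Webster mice (20–30 g) got 10 mg/kg ip 10 min before a single exposure to a 55 ± 0.5 °C hot plate. End point was jumping or paw licking. Ten mice per drug, plus 10 saline controls each test day; also run after naloxone 5 mg/kg ip pretreatment. Mean latency (s) ± SEM; grouped Student's t test vs control.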

Canis familiaris [4] = species: Canis familiaris; assay: Evaluated for inhibition of pressor response during carotid occlusion in dog; format: functional; settings: Canis lupus familiaris
Procedure, shortened: (§4)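 Dogs (8–15 kg) under thiopental sodium 15 mg/kg iv, then barbital sodium 200 mg/kg. Pressor response to bilateral carotid occlusion was monitored at least 1 h per dose. Doses changed by 0.48 log interval once responses returned to control. At least five dogs per compound; value is the calculated amount giving 50% inhibition of the pressor response.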

Felis catus = species: Felis catus; assay: Evaluated for inhibition of pressor response during central sciatic nerve stimulation in cat; format: functional
Procedure, shortened: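 In cats under pentobarbital sodium 30 mg/kg intrathoracic, left femoral arterial pressure was recorded. The central stump of the sectioned right sciatic nerve was stimulated at 4 Hz, 5 ms, supramaximal voltage for 30 s (pressor 30–60 mmHg). Compounds were given iv, followed 1 h, doses stepped by 0.48 log unit; at least six cats. Value is the calculated amount giving 50% pressor inhibition.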

Canis familiaris [5] = species: Canis familiaris; assay: Evaluated for inhibition of pressor response during carotid occlusion in dog; IA = inactive; format: functional, organism-based; settings: Canis lupus familiaris; procedure, shortened: as §4
Canis familiaris [6] = species: Canis familiaris; assay: Evaluated for inhibition of pressor response during carotid occlusion in dog.; format: functional; settings: Canis lupus familiaris; procedure, shortened: as §4
Rattus norvegicus [7] = species: Rattus norvegicus; assay: Evaluated for induce circling behavior in the rat expressed as rotational behavior (turns/h); IA = inactive; format: functional, organism-based; procedure, shortened: as §3
Mus musculus [8] = species: Mus musculus; assay: as §1; format: functional; procedure, shortened: as §2
Canis familiaris [9] = assay: Evaluated for inhibition of pressor response during carotid occlusion in dog at 0.5 mg/kg; IA = inactive; format: functional, organism-based; design: dose 0.5 mg/kg; settings: Canis lupus familiaris
Canis familiaris [10] = species: Canis familiaris; assay: Evaluated for inhibition of pressor response during carotid occlusion in dog at 0.5; IA = inactive; format: functional, organism-based; settings: Canis lupus familiaris

Compound	Reduction (Mus musculus [1]) [%]	Activity (Rattus norvegicus [2]) [turns hr-1]	Activity (Mus musculus [3])	other results
Br.CCCCN(CCCC)C1CCc2ccccc2C1 (configuration not stated)	0.8	4	12	–
CCCNC1CCc2ccccc2C1.Cl (configuration not stated)	79	804	18.9	ED50 (Canis familiaris [4]): 3.38 µmol/kg; ED50 (Felis catus): 0.9 µmol/kg
Cl.NC1Cc2ccccc2C1	76	27	35.8	–
CN(C)C1CCc2ccccc2C1.Cl (configuration not stated)	88.1	53	24.2	ED50 (Felis catus): 0.16 µmol/kg; ED50 (Canis familiaris [5]): inactive
CCN(CC)C1Cc2ccccc2C1.Cl	50.6	304	33.9	ED50 (Felis catus): 1.14 µmol/kg
CC(C)NC1Cc2ccccc2C1.Cl	2.8	25	17.8	–
CC(C)N(C)C1CCc2ccccc2C1.Cl (configuration not stated)	79.7	16	20.6	–
CN(C)C1Cc2ccccc2C1.Cl	–	23	–	–
CCCNC1Cc2ccccc2C1.Cl	21.9	6	15	–
CCNC1CCc2ccccc2C1.Cl (configuration not stated)	76.4	508	29.6	ED50 (Felis catus): 2.3 µmol/kg; ED50 (Canis familiaris [6]): 0.52 µmol/kg
NC1CCCc2ccccc2C1 (configuration not stated)	–	–	–	Activity (Rattus norvegicus [7]): inactive
CCN(CC)C1CCc2ccccc2C1.Cl (configuration not stated)	73.4	501	33.5	ED50 (Felis catus): 0.35 µmol/kg
CCCN(CCC)C1CCc2ccccc2C1.Cl (configuration not stated)	76.5	734	29.2	ED50 (Canis familiaris [4]): 0.22 µmol/kg; ED50 (Felis catus): 0.09 µmol/kg
CNC1Cc2ccccc2C1.Cl	80.3	6	28.6	–
CC(C)NC1CCc2ccccc2C1.Cl (configuration not stated)	–	–	27	–
CNC1CCc2ccccc2C1.Cl (configuration not stated)	–	263	16	Reduction (Mus musculus [8]): 70.2%
CC(C)NC1CCCc2ccccc2C1 (configuration not stated)	–	–	–	ED50 (Canis familiaris [9]): inactive
CCCCNC1CCc2ccccc2C1.Cl (configuration not stated)	–	7	17.6	Reduction (Mus musculus [8]): 20.7%
CCNC1Cc2ccccc2C1.Cl	73.6	17	22.1	–
CCCCNC1Cc2ccccc2C1.Cl	7.1	3	17.7	–
CC(C)N(C)C1Cc2ccccc2C1.Cl	64	15	29.4	–
Cl.NC1CCc2ccccc2C1 (configuration not stated)	55.1	104	25.6	–
CCCN(CCC)C1CCCc2ccccc2C1 (configuration not stated)	–	–	–	Activity (Rattus norvegicus [7]): inactive
CCCN(CCC)C1Cc2ccccc2C1.Cl	64	289	22	ED50 (Felis catus): 0.25 µmol/kg
CN(C)C1CCCc2ccccc2C1 (configuration not stated)	–	–	–	ED50 (Canis familiaris [10]): inactive
CCCCN(CCCC)C1Cc2ccccc2C1.Cl	8.4	2	11.7	–
